CAL PDZ FP-1: blocks peptide binding to human CAL PDZ domain; Q9HD26; purified CAL PDZ, TMR-peptide fluorescence polarization, 1 h; inhibition, % at 20 µM; 0.02% of 330,000 active; AID 504414;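 active means highest replicate inhibition of at least 40%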
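System: purified tagged CAL PDZ domain construct (CerCALP). Schedule: 1 h incubation at room temperature before polarization reading. Medium: 25 mM sodium phosphate pH 7.4, 150 mM NaCl, TCEP, IgG, Thesit. Read-out: percent inhibition from loss of millipolarization. Measured by: FP readout, S and P plane fluorescence. Probe or stimulus: fluorescent TMR peptide probe.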
CAL PDZ FP-2: CAL PDZ (human) peptide binding inhibition; AID 602252; 0.92% of 300,000 active; Q9HD26; inhibition, % at 24.9 µM; purified CAL PDZ, TMR-peptide fluorescence polarization, 1 h;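 active means mean inhibition of at least 30% with at least half of replicates also reaching 30%; inconclusive means no clear call, values can overlap the other calls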
N-glyco inh: N-linked glycosylation inhibition; reporter increase, % at 12.5 µM; 0.23% of 360,000 active; D54 ERlucT glycosylation luciferase reporter, 24 h; percent of 100 nM tunicamycin response; AID 588692;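 active means mean luciferase reporter signal, scaled so untreated is 0 and the glycosylation-blocking control 100, at or above a set limit in every replicate; inconclusive means mean reaches the limit but not every replicate does; inactive means mean below the limit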;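 further: luciferase carries N-glycosylation sites so blocking glycosylation raises the light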
Vif imaging: blocks HIV Vif function; AID 602346; HEK293T cells, Vif self-association by quenched fluorescence, imaging, 24 h; inhibition, % at 7.49 µM; 0.35% of 340,000 active; in the data active means inhibition above about 50%, passing the limit was not always enough; inconclusive means no clear call, values can overlap the other calls; inactive means below about 31%
PvdQ acylase: P. aeruginosa PvdQ acylase inhibition; AID 488965; inhibition, % at 10 µM; purified PvdQ acylase, fluorescence plate reader; 0.063% of 340,000 active; in the data active means inhibition above about 30%, passing the limit was not always enough; inconclusive means no clear call, values can overlap the other calls
CDK5 inh: inhibitors of human CDK5/p35 kinase. Q00535+Q15078. Recombinant CDK5/p35, ADP-Glo luminescence, 60 min. inhibition, % at 10 µM. 0.01% of 330,000 active. AID 488839;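 active means highest replicate inhibition of at least 50% and at least 75% of replicates reaching 50%; inconclusive means only one of the two criteria met; inactive means both criteria failed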
Target sequence (Q00535 whole entry, looked up): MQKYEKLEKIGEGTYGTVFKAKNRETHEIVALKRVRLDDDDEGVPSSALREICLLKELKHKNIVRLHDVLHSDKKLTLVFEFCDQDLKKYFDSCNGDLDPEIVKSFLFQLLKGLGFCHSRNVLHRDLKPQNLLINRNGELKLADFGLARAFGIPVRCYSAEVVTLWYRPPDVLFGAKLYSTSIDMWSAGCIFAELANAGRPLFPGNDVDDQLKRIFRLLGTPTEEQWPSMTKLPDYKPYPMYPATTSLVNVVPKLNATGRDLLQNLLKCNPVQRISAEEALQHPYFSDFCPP
Target sequence (Q15078 whole entry, looked up): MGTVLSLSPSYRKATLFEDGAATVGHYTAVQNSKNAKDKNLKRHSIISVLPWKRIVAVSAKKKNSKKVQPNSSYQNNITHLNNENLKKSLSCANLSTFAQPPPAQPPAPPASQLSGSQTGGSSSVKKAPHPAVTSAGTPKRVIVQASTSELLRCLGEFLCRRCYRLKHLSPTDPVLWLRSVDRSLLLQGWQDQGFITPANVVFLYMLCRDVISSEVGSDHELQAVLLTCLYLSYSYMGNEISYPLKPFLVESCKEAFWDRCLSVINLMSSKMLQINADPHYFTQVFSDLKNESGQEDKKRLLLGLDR
Hits are given with their value; - = inactive; ? = inconclusive; . = not tested or not shown. Sampled rows, rich in hits. Any-hit rate of the full collection: about 1.4%.

SMILES | CAL PDZ FP-1 | CAL PDZ FP-2 | N-glyco inh | Vif imaging | PvdQ acylase | CDK5 inh
COc1ccc(CC2NCCC3=CC(=O)CCC32)cc1O (stereo unspecified) | - | - | - | 146 | - | -
O=C(NC1CCSC1=O)c1cccc(Cl)c1 (stereo unspecified) | - | - | - | - | - | -
COC(=O)c1ccc(NC(=S)NCCC2=CCCCC2)cc1 | - | - | - | - | - | -
Cc1ccc(NC(=O)CSC(C)C(=O)OCC(=O)N2CCN(C(=O)c3ccco3)CC2)cc1 (stereo unspecified) | - | - | - | 61 | - | -
Cc1ccccc1S(=O)(=O)N(C)C[C@@H]1OCc2cn(nn2)CCCC(=O)N([C@H](C)CO)C[C@H]1C | . | . | - | - | . | .
CCOc1ccc(C2=CSC3=NCCN23)cc1[N+](=O)[O-] | - | - | - | - | - | -
Cc1nc(SCC(=O)O)c(C#N)c2c1CCCC2 | - | 75.6 | - | - | - | -
CC[C@@H]1CC=C[C@H]2[C@H]1C(=O)N(Cc1ccccc1)[C@H]2c1ccoc1 | - | - | 38 | - | - | -
Cn1c(-c2ccccc2)c(/C=N/NC(=O)c2cccnc2)c2ccccc21 | - | - | 47 | - | - | -
Cc1ccc(S(=O)(=O)N2CCOCC2)cc1C(=O)OCC(=O)c1c(N)n(C)c(=O)n(C)c1=O | - | - | - | - | - | -
Cc1ccc(C)c(NC(=O)CSc2nc(=O)n(CCN3CCOCC3)c3c2CCCC3)c1 | - | - | - | - | - | -
CCc1ccc(/C=C(\Cl)c2nc3cc(Cl)ccc3c(=O)[nH]2)cc1 | - | 53 | - | - | - | -
C[C@@H]1CC=C[C@H]2[C@H]1C(=O)N(Cc1ccccc1)[C@H]2c1ccoc1 | - | - | - | - | - | -
CSc1n[nH]c(NC(C)=O)n1 | - | - | - | - | - | -
COc1ccc(N2CC(C(=O)Nc3nc4ccc(S(C)(=O)=O)cc4s3)CC2=O)cc1 (stereo unspecified) | - | . | - | - | - | -
O=C(NC1CC1)c1cc(=S)[nH]c2ccccc12 | - | - | - | - | - | -
CCOC(=O)CNC(=O)c1ccc2[nH]c3c(c2c1)CCCC3 | - | - | - | 72 | - | -
O=C(Cc1ccsc1)N1CCN(S(=O)(=O)c2ccccc2F)CC1 | - | - | - | - | - | -
O=C(NC(NC(=O)c1ccccc1)c1cccc([N+](=O)[O-])c1)c1ccccc1 | - | - | - | - | - | -
Cc1ccc(S(=O)(=O)N2CCC(C(=O)OCC(=O)Nc3cc(S(C)(=O)=O)ccc3Cl)CC2)cc1C | - | 40.4 | - | - | - | -
CCn1ncc(C2=NOC(C(=O)NCc3ccc(Cl)cc3)C2)c1C (stereo unspecified) | - | . | 36.2 | - | - | -
N#C/C(=C(/O)c1ccc2c(c1)OCO2)c1nc2cc(C(F)(F)F)ccc2s1 | - | 43 | - | - | - | -
CCc1ccc(CCC(=O)Nc2nnc(C)s2)o1 | - | - | - | 55 | - | -
CC(C)(C)NC(=O)C1CC1(c1ccccc1)c1ccccc1 (stereo unspecified) | . | 46 | - | - | - | -
CN(C)S(=O)(=O)c1cccc(C(=O)NC2CCSc3ccccc32)c1 (stereo unspecified) | - | - | - | 99 | - | -
SMILES | CAL PDZ FP-1 | CAL PDZ FP-2 | N-glyco inh | Vif imaging | PvdQ acylase | CDK5 inh
CCc1nc(SCC(=O)O)c(C#N)c2c1CCCC2 | - | . | - | - | - | -
c1ccc(CCNc2nc(-c3ccccn3)nc3ccccc23)cc1 | - | . | - | - | - | -
CCc1ccc(N2CC(C(=O)Nc3ccccc3N3CCCC3)CC2=O)cc1 (stereo unspecified) | . | . | - | . | . | .
O=C(O)Cc1sc(Nc2cccc3ccccc23)nc1-c1ccc(Cl)cc1 | . | 62 | - | - | - | -
CCCCn1cnc2c(SCCc3ccccc3)nc(N)nc21 | - | - | - | - | - | -
CCOc1cc2[nH]c(=O)n(CCCCC(=O)NC3CCCCCC3)c(=O)c2cc1OCC | - | - | - | - | - | -
Cc1ccc(-c2nc3ccsc3c(=O)o2)cc1 | - | - | - | - | 66 | -
Cc1ccc(S(=O)(=O)N(C)C[C@@H]2Oc3ccc(NS(C)(=O)=O)cc3CC(=O)N([C@H](C)CO)C[C@@H]2C)cc1 | - | - | - | - | - | -
C=CCn1c(O)c(/C=C2\C=NN=C2c2ccccc2)sc1=S | - | 52 | - | - | - | -
CN(CC(=O)Nc1ccccc1Cl)CC(=O)N1CCc2ccccc21 | - | - | - | - | - | -
Cc1nn(CCCC(=O)N2CCc3ccccc3C2)c(=O)c2cc3sccc3n12 | - | . | - | 85 | - | -
CC1CC1C(=O)N1CCN(S(=O)(=O)c2cc(C(F)(F)F)cc(C(F)(F)F)c2)CC1 (stereo unspecified) | - | 76.2 | - | - | - | -
CCOc1ccc(CCNC(=O)Cn2ncn3nc(-c4ccc(OC)cc4)cc3c2=O)cc1OCC | - | - | - | - | - | -
Cc1nc2cc(N=NC3=C(O)CCCC3=O)ccc2s1 | - | - | - | - | - | -
Cn1nc(C(C)(C)C)cc1C(=O)N1CCC(C)(C(=O)NS(=O)(=O)C2CC2)C1 (stereo unspecified) | . | . | - | . | . | .
COc1cc(-c2cc(NC=O)c3ncc(-c4cccc(C(=O)N(C)C)c4)n3c2)cc(OC)c1OC | . | . | - | - | . | .
CCOc1ccc(NC(=O)COC(=O)C2C3CC4OC(=O)C2C4C3)cc1 (stereo unspecified) | - | - | - | - | - | -
O=C1CSC(=S)N1Nc1ccccc1 | - | 53 | - | - | - | -
CCOC(=O)C1(C)CCN1C(=O)c1ccc(C(C)(C)C)cc1 (stereo unspecified) | . | . | - | - | . | .
O=C(Nc1ccc(S(=O)(=O)NCc2ccco2)cc1)c1ccc(F)cc1 | - | - | - | - | - | -
CC1CCCCN1C(=O)CSc1nc(C2CC2)nc2ccccc12 (stereo unspecified) | - | - | - | - | - | -
Oc1ccccc1/C=N/Nc1nccnc1Cl | - | - | - | - | - | -
Cc1ccc2c(c1)C(=O)N1[C@H]3c4ccccc4OC[C@@H]3[C@H](c3ccccc3)[C@]1(C)C(=O)N2 | - | - | 31 | - | - | -
O=C(CNS(=O)(=O)c1ccc([N+](=O)[O-])cc1)N/N=C\c1ccc(O)cc1 | - | - | - | - | - | -
O=C(/C=C/c1ccc([N+](=O)[O-])cc1)NNC(=O)C1CC1 | - | 74.1 | - | - | - | -

Assay outcomes deposited in PubChem BioAssay by Broad Institute.
